In PubChem BioAssay AID704 (The Scripps Research Institute Molecular Screening Center, 2007) one finds inhibition data, which are given here for 78 compounds.

Out of some 97,000 compounds screened, about 770 (0.79%) were called active. The sample holds actives, similar compounds and a random draw of the others, so the mix is not that of the screen. A number with no mark means an inactive call.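 Rule for the calls: active = inhibition above the screen-wide mean plus 3 SD (cut at about 35% in these data); inactive = the rest.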

Sequence of Protein Rev (Human immunodeficiency virus type 1 group M subtype B (isolate WMJ22)) (P05866 whole entry, looked up): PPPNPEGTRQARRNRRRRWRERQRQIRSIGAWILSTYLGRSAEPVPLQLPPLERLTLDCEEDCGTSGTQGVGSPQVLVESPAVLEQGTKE

This assay concerns the target Protein Rev (Human immunodeficiency virus type 1 group M subtype B (isolate WMJ22)) (UniProt P05866). As to the kind of experiment: HIV-1 Rev-RRE binding inhibitors, primary screen, biochemical, FRET, protein-RNA interaction (AID 704). Conditions: Rev peptide-RRE RNA binding, at 8 µM, stronger effect = higher value. Summed up: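 Test system – labelled RRE RNA duplex and labelled Rev peptide · Reagent – labelled Rev peptide · Doses – one concentration, 8 µM nominal · Incubation – 5 + 15 min at 25 °C · Signal – FRET fluorescence readout · Read-out basis – % inhibition of FRET ratio versus controls · Control set – DMSO wells as 0% and neomycin B wells as 100% inhibition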
For `CN1/C(=C\C(=O)c2oc3ccccc3c2N)C(C)(C)c2ccccc21`, the inhibition was 6.51%.
For `CC(C)CCNC(=O)Cn1c(=O)oc2cc(S(=O)(=O)N3CC(C)CC(C)C3)ccc21` (stereo not drawn) the value was 4.77%.
For `O=C(c1ccc2c(c1)OCO2)N1CCOCC1` the value was 2.74%; for `COc1ccccc1NC(=O)C1=C(C)NC2=C(C(=O)CCC2)C1c1ccc(C)o1` (stereo not drawn), -3.73%.
For `CCC(c1nnnn1C(C)(C)C)N(Cc1cc2cccc(C)c2n2nnnc12)C1CCCC1` (stereo not drawn) the value was 7.78%; for `O=C1CSC(c2ccccc2)N1c1nc(-c2ccc(Cl)cc2Cl)cs1` (stereo not drawn), 11.2%.
Regarding `CCCNC(=O)c1c(N)n(-c2ccc(S(N)(=O)=O)cc2)c2nc3ccccc3nc12`, the inhibition was 1.66%.
`CNC(=O)/C(=C\C=C\c1ccccc1)NC(=O)c1ccc([N+](=O)[O-])cc1`: the inhibition was 3.26%.
For `Cn1nc(C(F)(F)F)c(C(=O)Nc2cccc(C(F)(F)F)c2)c1SCc1ccc(Cl)cc1` the value was 9.7%; for `Cc1ccc(C)c(NC(=O)C2Cc3ccccc3CN2C(=O)OCc2ccccc2)c1` (stereo not drawn), 15.4%; for `Cc1ccc(-c2nnc(-n3nnc4ccccc43)c3ccccc23)cc1`, -4.36%.
For `Clc1ccc2c(c1)C1=C(C(c3ccncc3)O2)C(c2ccc(Br)cc2)n2ncnc2N1` (stereo not drawn) the value was -1.15%; for `CN1/C(=C\C=C2\N=C(c3ccc(F)cc3)OC2=O)C(C)(C)c2ccccc21`, 48.7% (active).
For `N#Cc1c(N)n(CCOC(=O)c2ccc(Cl)cc2)c2nc3ccccc3nc12` the value was 7.97%.
On to `CCOC(=O)c1[nH]c2ccccc2c1N=C(C)N(CC)CC`, for which the inhibition is 65% (active).
Consider `Cc1c(C(=O)OC(C)C)sc(NC(=O)c2cccnc2)c1C#N`, for which the inhibition is 27.8%.
Consider `CCOCN(C(=O)Cn1c(C(C)O)nc2ccccc21)c1c(C)cccc1CC` (stereo not drawn), for which the inhibition is 2.37%.
Consider `Cc1cccn2c(=O)c(/C=C3\SC(=S)N(CC(C)C)C3=O)c(NCCCOC(C)C)nc12`, for which the inhibition is 73.4% (active).
For `Cc1cc(C)n(C(=O)CCNC(=O)c2ccccc2Cl)n1` the value was 4.01%.
For `Cc1ccc(-c2noc(CSc3nnc(-c4ccncc4)n3-c3ccc(F)cc3)n2)cc1` the value was 1.43%; for `COc1cc(/C=C(\C#N)c2nc3c(s2)CC(C)CC3)ccc1O` (stereo not drawn), 66% (active); for `O=C(Cc1c[nH]c2ccccc12)OCCOC(=O)Cc1c[nH]c2ccccc12`, 3.26%.
For `COC(=O)C(C)n1cnc2c(nnn2-c2cccc(Cl)c2)c1=O` (stereo not drawn) the value was 3.58%; for `CC1=NN(c2cccc(Cl)c2)C(=O)C12CC(C)=C(C)CS2` (stereo not drawn), 16.6%; for `Brc1ccc(C2=CC(c3ccco3)n3ncnc3N2)cc1` (stereo not drawn), 124% [fluorescence artefact?] (active).
Regarding `COc1ccc(N(CC(=O)NC2CCCCC2)S(=O)(=O)c2c(C)[nH]c(=O)[nH]c2=O)cc1`, the inhibition was -2.97%.
For `CS(=O)(=O)c1ccc2c(c1)SC1=NC(=O)/C(=C/c3ccco3)C(=N)N12` the value was 36.1% (active); for `CC(=O)Nc1cccc(/C(C)=N/NC(=O)c2ccccc2Cl)c1`, -0.39%.
For `Cc1ccc(-c2nnc(C)c(N3CC(C)OC(C)C3)n2)cc1` (stereo not drawn) the value was 5.11%.
For `O=C(Nc1ccc(-n2ccnc2P(=O)(O)c2ccccc2)cc1)c1ccccc1Br` the value was -0.76%.
In the case of `CC(CN1CCOCC1)c1ccccc1` (stereo not drawn), the inhibition was 10.4%.
For `CCN(CC)c1ccc2cc(C(=O)O)c(=O)oc2c1` the value was 11%.
Turning to `COC(=O)C1=C(C)OC(N)=C(C#N)C1c1cc(OC)ccc1OC` (stereo not drawn), the inhibition is 9.18%.
For `CCCCCCNC(=O)CSc1nccn1Cc1ccccc1` the value was 1.79%; for `O=C1c2ccccc2C(=O)c2c1cccc2N1CCN(Cc2ccccc2)CC1`, 10.8%; for `CCCCCCc1cc2cc(-c3nnc(-c4ccccc4)o3)c(=O)oc2cc1O`, 136% [fluorescence artefact?] (active).
For `Cc1ccccc1N/N=C/c1ccc(N2CCOCC2)cc1` the value was 6.17%; for `Cc1ccccc1NC(=O)c1ccccc1`, 3.87%.
For `CN(C)CCCn1c(N)c(C#N)c2nc(C#N)c(C#N)nc21` the value was 44.4% (active); for `CCOc1ccc(C(CCc2ccccc2)NC(=O)c2ccc(OC)c(OC)c2)cc1OCC` (stereo not drawn), -1.68%.
Take `Cc1cc(C)cc(OCC(=O)NNC(=O)c2cc3ccccc3oc2=O)c1`: the inhibition is 3.32%.
In the case of `CC(=O)Oc1ccc(NC(=O)CCC2CCCCC2)c(C(=O)O)c1`, the inhibition is -1.47%.
For `CCOc1ccc(NC(=O)N(CC(C)C)CC(C)C)cc1` the value was 7.89%.
For `Cc1c(-c2ccccc2)cn2c1-c1ccc(C)n1CC2`, the inhibition is 47.1% (active).
For `COc1cccc2c1OCC(C(=O)NCc1ccc(Cl)cc1Cl)=C2` the value was 10.5%.
Consider `COc1ccc(C(=O)N2CC3(C)CC2CC(C)(C)C3)cc1OC` (stereo not drawn), for which the inhibition is 1.95%.
For `Cc1[nH]n(-c2ccccc2)c(=O)c1CCOC(=O)c1ccc(C(F)(F)F)cc1` the value was 3.64%.
In the case of `N#CC1=C(N)C(C#N)(C#N)[C@H](c2ccsc2)[C@H]2COCC=C12`, the inhibition is 35.5%.
For `CC(C)c1ccc(C(=O)NCCCc2ccccc2)cc1`, the inhibition is 16.8%.
For `COc1cccc(C(=O)Nc2ccc(N3CCCC3)cc2)c1` the value was 9.26%.
Consider `CC(=O)Nc1ccc(OCC(O)CN2CCN(c3ccccc3Cl)CC2)cc1` (stereo not drawn), for which the inhibition was -0.14%.
For the compound `COc1ccc(-c2cc(C3CCN(c4ncccc4[N+](=O)[O-])CC3)[nH]n2)cc1`, the inhibition is 15.1%.
In the case of `Oc1ccc2ccc3cccc[n+]3c2c1`, the inhibition was 120% [fluorescence artefact?] (active).
For `CCNCCC(=O)N1c2ccccc2Sc2ccc(NC(=O)OCC)cc21` the value was -4.36%; for `CC(=O)c1cc(NC(=O)c2ccccc2)c(=O)oc1/C=C/N(C)C`, 119% [fluorescence artefact?] (active).
`O=c1c2ccccc2c(-c2ccc(Br)cc2)nn1Cc1ccccc1`: the inhibition was 10.1%.
In the case of `Cc1ccc(-n2c(CNc3ccc(F)cc3)nnc2SCC(=O)N2CCOCC2)cc1`, the inhibition was 5.16%.
For `Cc1[nH]c2ccccc2c1C(=O)COC(=O)C(C)C` the value was 2.32%; for `CCCN1CC=C2C(C#N)=C(N)C(C#N)(C#N)C(c3cc(OC)ccc3OC)C2C1` (stereo not drawn), 71.8% (active).
For `O=C(Nc1nccs1)C1CCN(S(=O)(=O)c2ccc(Cl)c(C(F)(F)F)c2)CC1` the value was 11.3%; for `O=C(CN1C(=O)NC2(CCCC2)C1=O)Nc1ccc(F)c(F)c1F`, 6.86%; for `CC(=O)c1ccc(S(=O)(=O)N2CCN(c3nc4c(C)c(C)ccc4cc3C#N)CC2)cc1`, 9.9%.
For `CCc1ccc2nc3sc(C(=O)Nc4nnc(CC)s4)c(N)c3cc2c1` the value was 89.2% [fluorescence artefact?] (active); for `CC1=NN(Cc2ccccc2)C(=O)/C1=C/c1ccc(N(C)C)cc1`, 13.1%; for `CCCn1c(O)c(CN2CCCC(C)C2)c(C)c(C#N)c1=O` (stereo not drawn), 42.6% (active).
For the compound `Cc1c(C#N)c(NC(=O)c2ccccc2)n(Cc2ccccc2)c1C`, the inhibition was 2.3%.
For `CCC(C)n1c(-c2cc(OC)c(OC)c(OC)c2)nc2nc3ccccc3nc21` (stereo not drawn) the value was 2.36%.
With `N#C/C(=C(/O)Cc1cccc2ccccc12)c1nc2ccccc2s1`, the inhibition is 3.55%.
For `CC(C)=C1SC(N2CCN(c3cccc(C)c3)CC2)=NC1=O` the value was 3.88%; for `CCOc1cccc(-n2nnnc2-c2ccc(OC)cc2)c1`, 1.17%; for `N#CCSc1nc2c(c(=O)n1Cc1ccccc1)C1(CCCC1)Cc1ccccc1-2`, 23.3%.
For `COc1ccc(-c2nn(C)c(=O)c3ccccc23)cc1NC(=O)COc1ccccc1` the value was 0.74%; for `COc1cc(C(=O)OC(C)C(=O)NCC2CCCCC2)cc(NC(=O)c2ccco2)c1OC` (stereo not drawn), -0.95%.
For `CS(=O)(=O)N1CCN(c2cccc(Cl)n2)CC1` the value was 3.87%; for `C=C(Cl)COC(=O)C1C2C=CC(C2)C1C(=O)O` (stereo not drawn), 3.94%.
For the compound `Cc1ccc(S(=O)(=O)Nc2nc3ccccc3nc2N2CCc3ccccc3C2)cc1`, the inhibition is 6.67%.
For `Cc1cc(N2CCN(S(=O)(=O)c3ccc(C)c(C)c3)CC2)c2ccccc2n1` the value was 16.5%; for `Cc1cc2c(c(=O)n1Cc1ccco1)C(c1ccccc1)C(C#N)=C(N)O2` (stereo not drawn), 7.8%.

As a reminder, the inhibition is the change of the read-out against control, counted positive when it falls.
